Measurements: PubChem BioAssay
Active and inactive are the calls of the source.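 How the source made its calls, unless noted: active means viability at or below 10% of carrier control in both of two separate runs; inconclusive means viability at or below 10% in only one of the two runs; inactive means the rest.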

What was measured:
[1] = Her2 expression decrease, cell viability multiplex – SKBR3 breast tumor cells, AlphaScreen, ATP viability, primary screen (AID 461;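 active means Her2 level under about 52% in both replicate screens, with viability over 70% of control, limit read from the data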;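 on Her2 level: lower value means less Her2 protein in the cells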;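 on viability: percent of carrier control wells set as 100% viability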); settings: SKBR3 Her2 protein level, 18-24 h, measured here: SKBR3 viability, ATP luminescence, at 10 µM
[2] = biological target: Receptor tyrosine-protein kinase erbB-2 (Homo sapiens) (UniProt P04626); experiment: as above; settings: 18-24 h, at 10 µM, stronger effect = lower value
[3] = reduced viability of SK-BR-3 breast cancer cells – cell-based, 24 h, human, pilot screen (AID 572); settings: SK-BR-3 viability, CellTiter-Glo luminescence, at 10 µM, stronger effect = lower value;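 further: compound exposure lasted between 18 and 24 h rather than exactly 24 h; 100% = carrier-treated control wells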
[4] = HUVEC growth inhibition – cell-based, human, primary screen (AID 575;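 active means viability at or below 30% in both replicate assays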;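 further: 100% = median of untreated cell wells with 0.1% DMSO on each plate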); settings: HUVEC proliferation, CellTiter-Glo luminescence, 72 h; at 10 µM; stronger effect = lower value
Summary of the method: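 Test system: HUVEC primary cells. Quantity: 1250 endothelial cells in each well. Dosing: single-point 10 µM, DMSO 0.1% final. Incubation: 72 h treatment at 37 °C. Measured by: CTG luminescence. Control set: DMSO cell controls and MePR drug controls. Plate: collagen-coated 384-well format.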

[5] = H69AR cell proliferation blockers – human, duplicate replicates, primary screen (AID 580;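 active means viability at or under a set limit in both replicates, limit being median viability minus 3 SD, cut at about 48% in these data, passing the limit was not always enough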;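 further: 100% = mean luminescence of untreated wells and 0% = no signal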); settings: H69AR lung tumor cells viability, ATP luminescence, 72 h; at 10 µM; stronger effect = lower value
[6] = MRP1 drug-resistance reversers in H69AR cells – cell-based, doxorubicin co-treatment, pilot screen (AID 601;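 active means viability loss from added drug above about 55%, and viability with drug at most 40%, in both replicates, limit read from the data, passing the limit was not always enough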); settings: CellTiter-Glo, 72 h, at 10 µM; for differential viability (reversal): stronger effect = higher value
[7] = yeast transport mutant growth inhibition pilot in 384-well plates, post-Golgi transport modulator project (AID 636; in the data active means inhibition above about 31%); settings: absorbance 615 nm, about 18 h, stronger effect = higher value
[8] = growth suppression of yeast trafficking mutant, preliminary HTS, modulators of trafficking downstream of Golgi apparatus project, 1536-format plate, OD 615 nm (AID 637; in the data active means inhibition above about 30%); settings: yeast transport mutant growth, absorbance 615 nm, 18 h; stronger effect = higher value
[9] = H69AR cells + 2 uM doxorubicin, measured here: viability with 2 uM doxorubicin, stronger effect = lower value
[10] = H69AR cells, compound alone cytotoxicity

Chain of Receptor tyrosine-protein kinase erbB-2 (Homo sapiens) (P04626 whole entry, looked up): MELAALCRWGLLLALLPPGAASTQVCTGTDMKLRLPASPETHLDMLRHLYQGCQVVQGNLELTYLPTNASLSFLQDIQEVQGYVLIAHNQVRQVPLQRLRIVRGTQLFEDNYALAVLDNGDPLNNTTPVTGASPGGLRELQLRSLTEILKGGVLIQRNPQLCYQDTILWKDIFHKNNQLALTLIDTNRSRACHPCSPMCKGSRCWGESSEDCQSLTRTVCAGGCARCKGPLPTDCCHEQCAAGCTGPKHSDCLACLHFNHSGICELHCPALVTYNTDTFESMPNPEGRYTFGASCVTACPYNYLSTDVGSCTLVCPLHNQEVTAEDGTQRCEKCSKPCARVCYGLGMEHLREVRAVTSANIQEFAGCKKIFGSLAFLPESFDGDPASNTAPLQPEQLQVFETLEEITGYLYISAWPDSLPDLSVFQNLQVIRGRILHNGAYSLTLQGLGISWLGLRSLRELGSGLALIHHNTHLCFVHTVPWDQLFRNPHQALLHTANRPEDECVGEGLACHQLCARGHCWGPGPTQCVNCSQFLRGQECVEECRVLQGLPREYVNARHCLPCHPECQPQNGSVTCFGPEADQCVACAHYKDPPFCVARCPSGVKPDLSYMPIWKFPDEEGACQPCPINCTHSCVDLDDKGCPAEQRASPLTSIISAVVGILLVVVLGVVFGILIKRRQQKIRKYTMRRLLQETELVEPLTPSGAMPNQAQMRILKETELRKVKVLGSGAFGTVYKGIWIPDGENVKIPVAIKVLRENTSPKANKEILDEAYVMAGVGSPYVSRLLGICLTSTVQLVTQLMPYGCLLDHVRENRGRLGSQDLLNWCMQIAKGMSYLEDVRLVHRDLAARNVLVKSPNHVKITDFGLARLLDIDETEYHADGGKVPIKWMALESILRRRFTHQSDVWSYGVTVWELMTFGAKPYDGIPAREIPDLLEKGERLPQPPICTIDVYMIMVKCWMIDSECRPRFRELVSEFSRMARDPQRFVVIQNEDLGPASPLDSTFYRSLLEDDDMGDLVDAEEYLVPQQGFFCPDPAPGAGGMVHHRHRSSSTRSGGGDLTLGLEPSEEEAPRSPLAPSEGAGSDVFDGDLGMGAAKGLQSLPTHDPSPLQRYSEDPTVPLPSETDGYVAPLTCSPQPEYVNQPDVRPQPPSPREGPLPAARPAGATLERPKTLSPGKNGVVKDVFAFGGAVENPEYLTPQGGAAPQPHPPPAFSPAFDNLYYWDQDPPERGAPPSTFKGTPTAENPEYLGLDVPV

Row | SMILES | viability [1] | Her2 level [2] | viability [3] | viability [4] | viability [5] | differential viability (reversal) ([6]; H69AR cells + 2 uM doxorubicin) | viability [6, 9] | viability [6, 10] | inhibition [7] | inhibition [8]
1 | Cn1c(SCc2nc3ccccc3c(=O)[nH]2)nnc1-c1ccco1 | 99.5% | 81% (inactive) | 99.5% (inactive) | 97.5% (inactive) | 96% (inactive) | 5.6% (inactive) | 90.4% | 96% | -7.84% (inactive) | 6.89% (inactive)
2 | Clc1ccc2nc(N3CCCCC3)[nH]c2c1 | 90.5% | 78.5% (inactive) | 90.5% (inactive) | 105% (inactive) | 91.9% (inactive) | 11.6% (inactive) | 80.3% | 91.9% | -7.84% (inactive) | 2.79% (inactive)
3 | CCCCNS(=O)(=O)c1ccc(OC)c2ncccc12 | 102% | 108% (inactive) | 102% (inactive) | 102% (inactive) | 90% (inactive) | 0.295% (inactive) | 89.7% | 90% | -4.32% (inactive) | -3.33% (inactive)
4 | CCc1nn2c(=O)cc(CSc3nc4sc5c(c4c(=O)n3C)CCCC5)nc2s1 | 100% | 98% (inactive) | 100% (inactive) | 113% (inactive) | 90% (inactive) | 0.36% (inactive) | 89.6% | 90% | -0.65% (inactive) | 10% (inactive)
5 | Cn1c(=O)c2c(nc(SCc3nn[nH]n3)n2Cc2ccccc2F)n(C)c1=O | 97.5% | 97% (inactive) | 97.5% (inactive) | 94.4% (inactive) | 90.9% (inactive) | -2.83% (inactive) | 93.7% | 90.9% | -0.13% (inactive) | 1.27% (inactive)
6 | Cc1csc(NC(=O)CSc2nsc(SCC(=O)Nc3nc(C)cs3)c2C#N)n1 | 94.5% | 69% (inactive) | 94.5% (inactive) | 58.7% (inactive) | 6.57% (active) | -1.3% (inactive) | 7.88% | 6.57% | -6.67% (inactive) | -1.43% (inactive)
7 | O=C(NCCCN1CCCC1=O)c1ccc2c(c1)NC(=O)C(N1CCOCC1)S2 (stereo not given) | 143% | 94.5% (inactive) | 143% (inactive) | 115% (inactive) | 89.5% (inactive) | 6.1% (inactive) | 83.3% | 89.5% | -6.4% (inactive) | 0.82% (inactive)
8 | CCOc1ccc(C2C(C#N)=C(N)Oc3cc(C)n(CCN(C)C)c(=O)c32)cc1OCC (stereo not given) | 84% | 79.5% (inactive) | 84% (inactive) | 90.3% (inactive) | 101% (inactive) | 17.7% (inactive) | 83.3% | 101% | -4.32% (inactive) | -1.43% (inactive)
9 | COc1ccccc1Nc1nc(N)nc(CN2CCN(c3ccccc3F)CC2)n1 | 96% | 120% (inactive) | 96% (inactive) | 98.9% (inactive) | 81.3% (inactive) | -8.69% (inactive) | 90% | 81.3% | 1.71% (inactive) | 11.5% (inactive)
10 | Cc1ccc(CNC(=O)C2CCN(S(=O)(=O)c3c(C)noc3C)CC2)cc1 | 100% | 102% (inactive) | 100% (inactive) | 106% (inactive) | 104% (inactive) | 6.84% (inactive) | 97.4% | 104% | -0.53% (inactive) | -4.44% (inactive)
11 | CCNC(=O)Cn1cnc2c1c(=O)n(C)c(=O)n2C | 108% | 108% (inactive) | 108% (inactive) | 112% (inactive) | 96.2% (inactive) | -1.97% (inactive) | 98.2% | 96.2% | -4.74% (inactive) | 5.25% (inactive)
12 | COC(=O)Nc1ccccc1C(=O)N1CCCCC1 | 100% | 93% (inactive) | 100% (inactive) | 95.8% (inactive) | 99% (inactive) | 6.15% (inactive) | 92.9% | 99% | -5.33% (inactive) | -0.49% (inactive)
13 | O=C(CSc1nnc(Cc2cccs2)n1Cc1ccco1)Nc1cccc(Cl)c1 | 82.5% | 64% (inactive) | 82.5% (inactive) | 73.4% (inactive) | 87% (inactive) | -8.62% (inactive) | 95.6% | 87% | -3.38% (inactive) | -7.5% (inactive)
14 | C=C(C)CSc1nnc(-c2cccc(S(=O)(=O)N(C)C)c2)n1-c1cc(OC)ccc1OC | 75% | 93.5% (inactive) | 75% (inactive) | 95.4% (inactive) | 95.9% (inactive) | 4.91% (inactive) | 90.9% | 95.9% | -3.55% (inactive) | -2.55% (inactive)
15 | CC(=O)N(c1ccc(N(C(C)=O)S(=O)(=O)c2cccs2)cc1)S(=O)(=O)c1cccs1 | 90% | 104% (inactive) | 90% (inactive) | 85% (inactive) | 86% (inactive) | -22.3% (inactive) | 108% | 86% | -1.18% (inactive) | 1.15% (inactive)
16 | C=CCNC(=O)CSc1ccc(Cl)cc1 | 88.5% | 106% (inactive) | 88.5% (inactive) | 109% (inactive) | 81.4% (inactive) | -7.45% (inactive) | 88.8% | 81.4% | -4.21% (inactive) | 3.11% (inactive)

Row | SMILES | viability [1] | Her2 level [2] | viability [3] | viability [4] | viability [5] | differential viability (reversal) ([6]; H69AR cells + 2 uM doxorubicin) | viability [6, 9] | viability [6, 10] | inhibition [7] | inhibition [8]
17 | N#CCCCN1C(=O)C(O)(CC(=O)c2ccc3c(c2)OCCO3)c2ccccc21 (stereo not given) | 100% | 93.5% (inactive) | 100% (inactive) | 89.5% (inactive) | 85.3% (inactive) | 6.12% (inactive) | 79.2% | 85.3% | -2.89% (inactive) | -9.03% (inactive)
18 | COc1ccccc1N1CCN(Cc2nnnn2CCc2ccccc2)CC1 | 88% | 112% (inactive) | 88% (inactive) | 91.5% (inactive) | 93.2% (inactive) | 3.56% (inactive) | 89.7% | 93.2% | 1.51% (inactive) | 25.6% (inactive)
19 | CCOc1cc(C(=O)N2CCN(c3ccccc3)CC2)cc(OCC)c1OCC | 98.5% | 97% (inactive) | 98.5% (inactive) | 90.1% (inactive) | 97.2% (inactive) | 3.12% (inactive) | 94% | 97.2% | -4.93% (inactive) | -5.32% (inactive)
20 | O=C(NCCO)c1scc2c1OCCO2 | 104% | 92% (inactive) | 104% (inactive) | 91.8% (inactive) | 93.6% (inactive) | -7.95% (inactive) | 102% | 93.6% | -5.73% (inactive) | -1.8% (inactive)
21 | CCc1ccccc1-n1c(SCC(=O)N2CCCC2)nnc1-c1ccccn1 | 106% | 99.5% (inactive) | 106% (inactive) | 123% (inactive) | 95.3% (inactive) | 1.95% (inactive) | 93.3% | 95.3% | 1.92% (inactive) | -6.03% (inactive)
22 | Cc1ccc(C)c(N(CC(=O)NCc2ccco2)C(=O)CCC(=O)Nc2ccccn2)c1 | 93% | 92% (inactive) | 93% (inactive) | 81.8% (inactive) | 68.6% (inactive) | -5.34% (inactive) | 74% | 68.6% | -3.25% (inactive) | -1.43% (inactive)
23 | COC(=O)c1ccc(NC(=O)CN2C(=O)CSC2=O)cc1 | 104% | 93% (inactive) | 104% (inactive) | 90.1% (inactive) | 106% (inactive) | 12% (inactive) | 94.4% | 106% | -4.67% (inactive) | 2.3% (inactive)
24 | COc1cccc(C2=NOC(C(=O)Nc3ccc(C(C)=O)cc3)C2)c1 (stereo not given) | 96% | 98.5% (inactive) | 96% (inactive) | 96.6% (inactive) | 100% (inactive) | 16.6% (inactive) | 83.6% | 100% | -1.58% (inactive) | -4.73% (inactive)
25 | Cc1nc(N)c(C#N)c(-c2cccnc2)c1C | 94% | 83.5% (inactive) | 94% (inactive) | 74.3% (inactive) | 102% (inactive) | -13.1% (inactive) | 115% | 102% | -2.4% (inactive) | -2.86% (inactive)
26 | CC1(C)COCN1S(=O)(=O)c1ccc(C(=O)Nc2nnc(-c3ccc(Cl)s3)o2)cc1 | 70.5% | 97% (inactive) | 70.5% (inactive) | 4.41% (active) | 15% (active) | -18.8% (inactive) | 33.8% | 15% | -5.21% (inactive) | -1.43% (inactive)
27 | Cc1ccccc1S(=O)(=O)Cc1ccc(C(=O)NCc2cccnc2)o1 | 93% | 83.5% (inactive) | 93% (inactive) | 97.8% (inactive) | 94.2% (inactive) | 6.61% (inactive) | 87.6% | 94.2% | -1.84% (inactive) | -2.91% (inactive)
28 | O=c1[nH]cnc2c1C1(CCCC1)Cc1ccccc1-2 | 95.5% | 90% (inactive) | 95.5% (inactive) | 93.1% (inactive) | 100% (inactive) | 11.5% (inactive) | 88.7% | 100% | -0.26% (inactive) | -0.5% (inactive)
29 | CCN(c1cccc(C(F)(F)F)c1)S(=O)(=O)c1ccc2c(c1)CCN2C(=O)C1CC1 | 99% | 120% (inactive) | 99% (inactive) | 65.8% (inactive) | 82.5% (inactive) | -0.405% (inactive) | 82.9% | 82.5% | -3.42% (inactive) | -1% (inactive)
30 | CSc1nc(C)cc(Oc2ccc(=O)n(C)n2)n1 | 97% | 89.5% (inactive) | 97% (inactive) | 112% (inactive) | 90.5% (inactive) | 11.8% (inactive) | 78.7% | 90.5% | -3.92% (inactive) | -3.28% (inactive)
31 | CCCCc1ccc(NC(=O)N[C@H](C(=O)O)C(C)CC)cc1 (stereo not given in full) | 112% | 82% (inactive) | 112% (inactive) | 79.5% (inactive) | 99.7% (inactive) | 8.86% (inactive) | 90.8% | 99.7% | -5.92% (inactive) | -2.38% (inactive)
32 | CCCCn1nnnc1SCC(=O)Nc1cccc(C)n1 | 108% | 115% (inactive) | 108% (inactive) | 111% (inactive) | 113% (inactive) | 7.5% (inactive) | 105% | 113% | 2.3% (inactive) | 3.5% (inactive)
